Assay outcomes as filed in PubChem.
This is a sample that favours compounds with a hit; in the whole collection about 1.2% have one here.
APOBEC3G inh = APOBEC3G DNA deaminase inhibitors, primary screen, biochemical, fluorescence, single-stranded DNA substrate, uHTS | DNA dC->dU-editing enzyme APOBEC-3G (Homo sapiens), Q9HC16 | recombinant A3G, ssDNA deamination FAM/TAMRA fluorescence | inhibition, % at 20 µM | 330,000 compounds, 0.28% hits | AID 493012, 2011;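 active means inhibition of at least 40% at 20 µM, with no more than 30% in the related APOBEC3A deaminase screen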;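 further: plate controls were DMSO wells with A3G for no effect and wells lacking A3G enzyme for full effect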
FN deposition inh = inhibitors of fibronectin matrix deposition, primary screen, AH1F cells, Alexa488-fibronectin fluorescence, plate reader | AH1F fibroblasts, overnight | inhibition, % at 12.6 µM | 350,000 compounds, 0.086% hits | AID 743247, 2014;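 active means mean inhibition across replicates of 30% or more, regardless of how many single replicates reach that level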;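 further: positive control wells lacked labelled fibronectin entirely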
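Assay system: AH1F fibroblasts assembling fluorescent fibronectin matrix; Amount: 10000 AH1F cells per well; Buffer or medium: DMEM, 2% serum; Probe or stimulus: Alexa488-fibronectin, 24 nM final in well; Doses: single compound dose, delivered by pin transfer; Incubation: 1 h adhesion, overnight exposure; Measured by: fluorescence 485/525 nm; Read-out: fibronectin deposition inhibition.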
ABHD5-PLIN5 inh = ABHD5-PLIN5 interaction inhibitors, primary screen, cell lysate, split luciferase complementation, luminescence; Perilipin-5 (Homo sapiens) + 1-acylglycerol-3-phosphate O-acyltransferase ABHD5 (Homo …; Split G. princeps luciferase complementation, 4 h; inhibition, % at 4 µM; 360,000 compounds, 0.78% hits; AID 602281, 2012;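 active means inhibition above the mean inhibition across every tested compound plus 3 SD, cut at about 22% in these data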;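 further: 0% = DMSO only wells and the 100% control is not disclosed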
Target sequence (Q00G26 whole entry, looked up): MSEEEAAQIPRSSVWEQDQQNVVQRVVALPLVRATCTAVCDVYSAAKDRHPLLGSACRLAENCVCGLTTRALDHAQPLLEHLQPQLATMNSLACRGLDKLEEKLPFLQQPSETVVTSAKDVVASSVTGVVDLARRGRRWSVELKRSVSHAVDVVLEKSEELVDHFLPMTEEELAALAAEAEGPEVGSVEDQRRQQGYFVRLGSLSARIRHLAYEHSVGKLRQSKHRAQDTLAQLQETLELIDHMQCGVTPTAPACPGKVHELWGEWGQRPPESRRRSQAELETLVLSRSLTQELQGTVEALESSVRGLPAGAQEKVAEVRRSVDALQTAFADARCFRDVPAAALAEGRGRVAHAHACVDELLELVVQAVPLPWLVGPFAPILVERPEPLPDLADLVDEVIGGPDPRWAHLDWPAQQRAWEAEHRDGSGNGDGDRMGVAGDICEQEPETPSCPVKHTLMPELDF
Target sequence (Q8WTS1 whole entry, looked up): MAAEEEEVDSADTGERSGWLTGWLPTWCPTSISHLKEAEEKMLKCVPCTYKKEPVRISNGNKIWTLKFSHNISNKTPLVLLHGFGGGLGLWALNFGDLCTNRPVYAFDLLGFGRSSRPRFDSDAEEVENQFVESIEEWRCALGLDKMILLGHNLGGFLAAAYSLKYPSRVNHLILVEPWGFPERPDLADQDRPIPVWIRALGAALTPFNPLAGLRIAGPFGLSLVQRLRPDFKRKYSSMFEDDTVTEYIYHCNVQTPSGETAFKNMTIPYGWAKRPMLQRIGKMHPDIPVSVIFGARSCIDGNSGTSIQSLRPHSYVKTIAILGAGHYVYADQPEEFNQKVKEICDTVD
APOBEC3A inh = APOBEC3A ssDNA deaminase inhibitors, primary screen, selectivity assay for APOBEC3G inhibitor project, biochemical, FAM/TAMRA oligo cleavage fluorescence. inhibition, % at 20 µM. recombinant A3A, FAM/TAMRA ssDNA deamination fluorescence. DNA dC->dU-editing enzyme APOBEC-3A (Homo sapiens), P31941. 330,000 compounds, 0.41% hits. AID 493011, 2011;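 active means at least 40% inhibition at 20 µM here, with at most 30% in a related deaminase screen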;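 further: plate controls were A3A with DMSO for no effect and wells lacking A3A enzyme for full effect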
* hit, by the source's call; / = no result shown.

SMILES | APOBEC3G inh | FN deposition inh | ABHD5-PLIN5 inh | APOBEC3A inh
Cc1cccc2sc(NNC(=O)c3ccc(S(=O)(=O)N4CC(C)CC(C)C4)cc3)nc12 (configuration not stated) | 7 | 9 | 38* | -1
CCc1nnc(NC(=O)C2CCCO2)s1 (configuration not stated) | 1 | -1 | -3 | -2
O=C(Nc1nnc(SCc2ccc(F)cc2)s1)C1CC(=O)N(c2ccc3c(c2)OCCO3)C1 (configuration not stated) | 0 | / | -2 | -1
O=C(Nc1cc(Sc2nc3ccccc3s2)cc([N+](=O)[O-])c1)c1ccccc1F | -3 | 15* | -5 | -4
COc1ccc(Cl)cc1C(=O)NCCN(C)C | -2 | -6 | -3 | 2
O=C(O)CCCCCCCCCCP(=O)(c1ccccc1)c1ccccc1 | 2 | 1 | -5 | 2
C/C(=N\NC(=O)c1ccc(Cn2cc([N+](=O)[O-])cn2)o1)c1cccc(NC(=O)c2cccnc2)c1 | -1 | 31* | 2 | 0
Cc1oc(-c2ccc(F)cc2)cc1-c1nn2c(-c3ccoc3C)nnc2s1 | 35 | -7 | 30* | 74
Cc1ccc(S(=O)(=O)Nc2ccc3c(c2)C(=O)N([C@@H](C)CO)C[C@H](C)[C@H](CN(C)C(=O)Nc2c(C)noc2C)OCCCC[C@@H](C)O3)cc1 | / | -9 | / | /
C[C@@H]1CCCCO[C@H](CN(C)S(=O)(=O)c2ccc(F)cc2)[C@H](C)CN([C@@H](C)CO)C(=O)c2cc(NS(=O)(=O)c3ccc(F)cc3)ccc2O1 | / | -10 | / | /
COC(=O)CCC(=O)OC1(C)C(=O)C=C2C=C(C3CC3)N(C3CCCC3)C=C2C1=O (configuration not stated) | -7 | 1 | -15 | -4
N#CC1=C2SCN(c3ccccc3)CN2C(=O)CC1c1ccccc1Cl (configuration not stated) | 57* | -13 | -5 | -1
C#CCOCCOCCOCCNc1nc(N2CCN(C(=O)CCCCCCCCCCNC(=O)[C@H](CCCCN)n3cc(C[C@@H](C)CC)nn3)CC2)nc(N2CCN(C(=O)CCCCCCCCCCNC(=O)[C@@H]([C@H](C)O)n3cc(C)nn3)CC2)n1 | 10 | / | 53* | 1
O=c1[nH]c(/C=C/c2ccc3c(c2)OCO3)c([N+](=O)[O-])c(=O)[nH]1 | -7 | / | / | 0
COc1cc(/C=C2\CC/C(=C\c3cc(OC)c(OC)c(OC)c3)C2=O)cc(OC)c1OC | -3 | / | 3 | 0
Cc1ccc(/C=C/C(=O)Nc2ccc([N+](=O)[O-])cc2)o1 | -8 | / | 29* | -3
COc1cc(CN2CCC(C(=O)NC(c3ccc(F)cc3)c3ccc4ccccc4n3)CC2)cc(OC)c1 (configuration not stated) | / | 5 | 7 | /
CCOc1ccccc1-c1c2cc(O)c(=O)cc-2oc2cc(O)c(O)cc12 | / | / | 27* | /
O=Nc1c(O)c2ccccc2c2ccccc12 | / | 38* | -28 | /
COc1ccccc1S(=O)(=O)N[C@H]1CC[C@@H](CC(=O)NCc2cccc(F)c2)O[C@@H]1CO | / | 10 | / | /
N#CNC(=Nc1ccccc1)SCc1ccc(C(=O)O)cc1 | -3 | -10 | -1 | -3
C#CCOCCOCCOCCNc1nc(N2CCN(C(=O)CCCCCCCCCCNC(=O)[C@H](CCCCN)n3cc(C[C@@H](C)CC)nn3)CC2)nc(N2CCN(C(=O)CCCCCCCCCCNC(=O)[C@H](CCCN=C(N)N)n3cc(C[C@@H](C)CC)nn3)CC2)n1 | -11 | / | 63* | -7
Cc1ccc2nc(N(CCCN(C)C)C(=O)CCc3ccccc3)sc2c1 | / | 2 | 22* | /
COc1ccc(N=C2S/C(=C\c3ccc(Cl)c([N+](=O)[O-])c3)C(=O)N2CCN(C)C)cc1 | -5 | -3 | 4 | -1
C=CCNC(=O)/C(C#N)=C/c1ccccc1OCc1ccc(C(=O)OC)cc1 | -7 | -2 | 22* | -1
SMILES | APOBEC3G inh | FN deposition inh | ABHD5-PLIN5 inh | APOBEC3A inh
O=C(CSc1nc2ncc(Cl)cc2[nH]1)c1c[nH]c2ccccc12 | -1 | 33* | 9 | 1
CO[C@H]1CN(C)C(=O)c2cc(NC(C)=O)ccc2OC[C@@H](C)N(C(=O)CN2CCOCC2)C[C@H]1C | / | 31* | / | /
COc1ccc(/C=C/c2ccc3cccc(O)c3n2)c(OC)c1OC | -5 | 35* | -12 | -3
O=C(c1ccco1)N(CCC(c1ccccc1)c1ccco1)Cc1ccco1 (configuration not stated) | 3 | -9 | 28* | 11
O=C(/C(=N\O)n1cncn1)c1ccc(Cl)cc1Cl | -6 | -3 | -1 | -4
Cc1ccc(S(=O)(=O)N(C(=O)c2ccncc2)c2ccc(OC(=O)c3ccncc3)c3ccccc23)c(C)c1 | 0 | / | 33* | 3
Cc1ccc2nc(NNC(=O)c3ccc(S(=O)(=O)N4CCc5ccccc5C4)cc3)sc2c1 | -9 | 11 | 34* | -3
C/C=C/c1cnc2c(c1)C(=O)N([C@@H](C)CO)C[C@@H](C)[C@@H](CN(C)S(=O)(=O)c1ccccc1)O2 | / | 12 | / | /
CSc1nnc(C)c(=O)n1COC(=O)c1ccc([N+](=O)[O-])cc1 | -2 | 31* | -6 | 3
CS(=O)(=O)c1ccc(C(=O)Nc2nc(-c3ccco3)c(-c3ccco3)s2)cc1 | 65 | 2 | 22* | 83
CO[C@@H]1CN(C)C(=O)c2cc(NC(=O)CC(F)(F)F)ccc2OC[C@H](C)N(C(=O)c2ccccc2F)C[C@H]1C | / | -3 | / | /
CCCNC(=O)C[C@@H]1CC[C@H]2[C@H](COc3ccc(NC(=O)C4CCOCC4)cc3C(=O)N2C)O1 | / | -6 | / | /
CN(C)C(=O)C[C@H]1C[C@@H]2c3cc(NC(=O)c4ccc5c(c4)OCO5)ccc3O[C@@H]2[C@H](CO)O1 | / | 9 | / | /
O=C(CCN1CCCCC1)NCC[C@H]1CC[C@H](NS(=O)(=O)c2cccc(Cl)c2)[C@@H](CO)O1 | / | -25 | / | /
Cc1cc(C)c(S(=O)(=O)Nn2cnnc2)c(C)c1 | -2 | 33* | 5 | 1
Cc1ccc(S(=O)c2snnc2C)cc1 (configuration not stated) | -5 | 4 | -4 | -1
COCC(=O)N1[C@H](CO)[C@@H](c2ccc(-c3ccccc3)cc2)C12CN(C(C)=O)C2 | / | 8 | / | /
C[C@@H]1CN([C@@H](C)CO)C(=O)c2cc(NC(=O)C3CCCCC3)ccc2O[C@H]1CN(C)Cc1ccc(-c2ccccc2)cc1 | / | 30* | / | /
COc1ccc(OC)c(-c2nnc3n2N=C(c2ccc(OC)c(OCC4CC4)c2)CS3)c1 | -8 | / | 23* | -3
Cc1c(C(=O)N2CCCC2)sc(NC(=O)c2ccc(Cl)cc2)c1C#N | 0 | / | 0 | 0
CCc1ccccc1N1CSC2=C(C#N)C(c3cc(OC)c(OC)cc3OC)CC(=O)N2C1 (configuration not stated) | 46* | 5 | -8 | -3
COc1cccc(S(=O)(=O)N(C)C[C@H]2OCc3ccccc3-c3ccccc3C(=O)N([C@@H](C)CO)C[C@H]2C)c1 | / | 5 | / | /
O=C(COc1ccccc1/C=C\c1nc(O)c([N+](=O)[O-])c(=O)[nH]1)Nc1ccccc1 | / | / | 23* | /
